3 molecules from PMC5600458 (Biochemistry and Biophysics Reports, 2016) can be followed below.

Data set [1] concerns the target T1, trypsin (Bos taurus, UniProt P00760).
T1 sequence (P00760 24-246): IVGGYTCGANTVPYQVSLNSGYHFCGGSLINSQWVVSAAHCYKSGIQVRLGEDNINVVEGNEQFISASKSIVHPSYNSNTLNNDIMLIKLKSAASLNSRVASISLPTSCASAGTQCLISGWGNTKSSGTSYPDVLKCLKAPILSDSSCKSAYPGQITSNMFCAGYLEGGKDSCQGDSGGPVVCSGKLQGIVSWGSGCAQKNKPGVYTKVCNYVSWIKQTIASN
It counts as biochemical. The settings on record: pH 7.2. In short, it runs like this: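 Trypsin (78% active by p-nitrophenyl p-guanidobenzoate titration) hydrolysing α-N-benzoyl-L-arginine-p-nitroanilide at 25 °C, [S0] ≪ KM, in 0.1 M buffers (potassium phosphate at pH 7.2; sodium acetate at pH 5.0). At pH 7.2: 88.0 μM substrate, 0.17 μM trypsin, 3.3% DMSO. Inhibitor was added last. Initial rates were taken within 0.5–1 min and fitted to d[P]/dt = vo·Ki/([I]+Ki), ≥3 determinations. Effective molarity = KHK(obs)/KH1.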

Data set [2] addresses T1, trypsin. The experiment in a line: 13C NMR of trypsin catalysed breakdown of bound glyoxal inhibitor. The settings on record: pH 7.2, in the presence of trypsin. It counts as biochemical.
A short description of data set [3]: Hydration constants by quantitative 13C NMR. It counts as physicochemical. The settings on record: pH 3.0, 13C NMR.
Data set [4] is described as follows: 13C NMR of stability / Schiff base formation by the free glyoxal inhibitor. Type of data set: physicochemical.

As to `NC(N)=NCCC[C@H](NC(=O)OCc1ccccc1)C(=O)O` [Z-Arg-COOH], the “Tighter binding than Z-Lys-COOH” value at trypsin [1] is given as ~ 2 fold.
As to `NCCCC[C@H](NC(=O)OCc1ccccc1)C(=O)[13CH]=O` [Z-Lys-CO^13CHO], at trypsin [2], the “t1/2 of conversion of trypsin-bound inhibitor to α-hydroxycarboxylic acid” value is on record as 2.9 h. Moreover, the “KH1obs, glyoxal aldehyde carbon” value in data set [3] is 97±7. In data set [4] (pH 3.0, 64 h at 25 °C), the “Stability of NMR signals” value is given as “no change in the intensity of the NMR signals”. In addition, in data set [4] (pH 3, storage ~1 year), the “t1/2 of decrease of inhibitor signals on storage” value is 1850 ± 228 h. The “Half life of Schiff base formation” value was found to be 11.2 h in data set [4] (pH 7.2, 25 °C) and 0.15 h in data set [4] (pH 10.4). Besides, the “1st order rate constant of Schiff base formation” value in data set [4] (pH 7.2, 25 °C, 20 mM potassium phosphate buffer) was determined as 0.062 ± 0.016 h⁻¹; in data set [4] (pH 10.4, 20 mM sodium bicarbonate buffer), 4.7 ± 0.7 h⁻¹.
For `NCCCC[C@H](NC(=O)OCc1ccccc1)[13C](=O)C=O` [Z-Lys-^13COCHO], the “Half life of Schiff base formation allowing for pH 7.0 instead of 7.2” value in data set [4] (corrected to pH 7.2) is reported as 14.5 h. Further, the “Half life of Schiff base formation” value in data set [4] (pH 7.0) came to 23.0 h. Also, in data set [4] (pH 7.0, 25 °C, 20 mM potassium phosphate buffer), the “1st order rate constant of Schiff base formation” value came to 0.030±0.004 h^−^1.
